Key:
[1] = system: A549; assay: Growth inhibition of human A549 cells at 10 uM after 48 hrs by SRB assay relative to control; assay type: functional; conditions: A549, 48 h, read-out: GI
Procedure, shortened: (§1)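 Primary SRB screen of every compound at a single concentration of 10 µM. Growth inhibition is expressed relative to control.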

[2] = system: PC-3; assay: Growth inhibition of human PC3 cells at 10 uM after 48 hrs by SRB assay relative to control; assay type: functional; conditions: PC-3, 48 h, read-out: GI; procedure, shortened: as §1
[3] = system: HCT-116; assay: Growth inhibition of human HCT116 cells at 10 uM after 48 hrs by SRB assay relative to control; assay type: functional; conditions: HCT-116, 48 h, read-out: GI; procedure, shortened: as §1
[4] = system: MCF7; assay: Growth inhibition of human MCF7 cells at 10 uM after 48 hrs by SRB assay relative to control; assay type: functional; conditions: MCF7, 48 h, read-out: GI; procedure, shortened: as §1
[5] = system: MIA PaCa-2; assay: Growth inhibition of human MIAPaCa2 at 10 uM after 48 hrs by SRB assay relative to control; assay type: functional; conditions: MIA PaCa-2, 48 h, read-out: GI; procedure, shortened: as §1
[6] = system: A549; assay: Cytotoxicity against human A549 cells assessed as reduction in cell viability after 48 hrs by SRB assay; assay type: functional, cell-based; conditions: A549, 48 h
Procedure, shortened: (§2)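 SRB assay. Compounds active at 10 µM in the primary screen were retested at 1, 2.5 and 5 µM, and IC50 was calculated from these concentrations. The normal breast epithelial line fR2 was tested alongside the cancer lines.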

[7] = system: PC-3; assay: Cytotoxicity against human PC3 cells assessed as reduction in cell viability after 48 hrs by SRB assay; assay type: functional, cell-based; conditions: PC-3, 48 h; procedure, shortened: as §2
[8] = system: HCT-116; assay: Cytotoxicity against human HCT116 cells assessed as reduction in cell viability after 48 hrs by SRB assay; assay type: functional, cell-based; conditions: HCT-116, 48 h; procedure, shortened: as §2
[9] = system: MCF7; assay: Cytotoxicity against human MCF7 cells assessed as reduction in cell viability after 48 hrs by SRB assay; assay type: functional, cell-based; conditions: MCF7, 48 h; procedure, shortened: as §2
[10] = system: MIA PaCa-2; assay: Cytotoxicity against human MIAPaCa2 cells assessed as reduction in cell viability after 48 hrs by SRB assay; assay type: functional, cell-based; conditions: MIA PaCa-2, 48 h; procedure, shortened: as §2
[11] = Cytotoxicity against human FR2 cells assessed as reduction in cell viability after 48 hrs by SRB assay; assay type: cell-based; conditions: FR2, 48 h; procedure, shortened: as §2
[12] = Selectivity index, ratio of IC50 for human FR2 cells to IC50 for human A549 cells; assay type: functional
Procedure, shortened: (§3)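 Selectivity index is the IC50 in normal breast epithelial fR2 cells divided by the IC50 in each cancer line. All IC50 values come from the SRB assay.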

[13] = Selectivity index, ratio of IC50 for human FR2 cells to IC50 for human PC3 cells; assay type: functional; procedure, shortened: as §3
[14] = Selectivity index, ratio of IC50 for human FR2 cells to IC50 for human HCT116 cells; assay type: functional; procedure, shortened: as §3
[15] = Selectivity index, ratio of IC50 for human FR2 cells to IC50 for human MCF7 cells; assay type: functional; procedure, shortened: as §3
[16] = Selectivity index, ratio of IC50 for human FR2 cells to IC50 for human MIAPaCa2 cells; assay type: functional; procedure, shortened: as §3
[17] = system: SK-MEL-2; assay: Cytotoxicity against human SK-MEL-2 cells assessed as reduction in cell viability; assay type: functional, cell-based

| Structure (SMILES) | inhibition of growth at 10 µM [1] | inhibition of growth at 10 µM [2] | inhibition of growth at 10 µM [3] | inhibition of growth at 10 µM [4] | inhibition of growth at 10 µM [5] | IC50 [6] | IC50 [7] | IC50 [8] | IC50 [9] | IC50 [10] | IC50 [11] | Ratio IC50 [12] | Ratio IC50 [13] | Ratio IC50 [14] | Ratio IC50 [15] | Ratio IC50 [16] | IC50 [17] |
| --- | --- | --- | --- | --- | --- | --- | --- | --- | --- | --- | --- | --- | --- | --- | --- | --- | --- |
| C=C(C)[C@@H]1CC[C@]2(C(=O)O)CC[C@]3(C)[C@H](CC[C@@H]4[C@@]5(C)C/C(=C\c6cccnc6)C(=O)C(C)(C)[C@@H]5CC[C@]43C)[C@@H]12 | 94% | 67% | 96% | 97% | 97% | 3.1 µM | 6.6 µM | 1.97 µM | 2.6 µM | 4.9 µM | 100 µM | 32.25 | 15.15 | 50.76 | 38.46 | 20.4 | – |
| C=C(C)[C@@H]1CC[C@]2(C(=O)O)CC[C@]3(C)[C@H](CC[C@@H]4[C@@]5(C)C/C(=C\c6ccc(F)cc6)C(=O)C(C)(C)[C@@H]5CC[C@]43C)[C@@H]12 | 92% | 95% | 99% | 95% | 96% | 2.6 µM | 6.4 µM | 3.6 µM | 4.4 µM | 5.4 µM | 71.1 µM | 27.33 | 11.1 | 19.73 | 16.15 | 13.15 | – |
| C=C(C)[C@@H]1CC[C@]2(C(=O)O)CC[C@]3(C)[C@H](CC[C@@H]4[C@@]5(C)C/C(=C\c6ccc(Br)o6)C(=O)C(C)(C)[C@@H]5CC[C@]43C)[C@@H]12 | 91% | 79% | 87% | 92% | 75% | 2.9 µM | 5.7 µM | 2.9 µM | 5.6 µM | 5.2 µM | 13.6 µM | 4.69 | 2.389 | 4.696 | 2.432 | 2.619 | – |
| CC(C)[C@@H]1CC[C@]2(C(=O)O)CC[C@]3(C)[C@H](CC[C@@H]4[C@@]5(C)C=C(Cl)C(=O)C(C)(C)[C@@H]5CC[C@]43C)[C@@H]12 | – | – | – | – | – | – | – | – | – | – | – | – | – | – | – | – | 0.13 µM |
| C=C(C)[C@@H]1CC[C@]2(C(=O)O)CC[C@]3(C)[C@H](CC[C@@H]4[C@@]5(C)C/C(=C\c6cccc7ccccc67)C(=O)C(C)(C)[C@@H]5CC[C@]43C)[C@@H]12 | 90% | 71% | 62% | 67% | 64% | 3.09 µM | 5.3 µM | 8.4 µM | 8.6 µM | 7.9 µM | 12.3 µM | 3.977 | 2.318 | 1.463 | 1.429 | 1.555 | – |
| C=C(C)[C@@H]1CC[C@]2(C(=O)O)CC[C@]3(C)[C@H](CC[C@@H]4[C@@]5(C)C/C(=C\c6ccc(OC)cc6)[C@H](O)C(C)(C)[C@@H]5CC[C@]43C)[C@@H]12 | 54% | 52% | 63% | 69% | 67% | 4.3 µM | 7.4 µM | 4.9 µM | 6.9 µM | 6.4 µM | 21.6 µM | 5.016 | 2.914 | 4.402 | 3.126 | 3.37 | – |

— ChEMBL document CHEMBL4052644, “Synthesis of novel benzylidene analogues of betulinic acid as potent cytotoxic agents” (Eur J Med Chem, 2017)
